From ChEMBL document CHEMBL2150981, “Discovery and optimization of benzotriazine di-N-oxides targeting replicating and nonreplicating Mycobacterium tuberculosis” (J Med Chem, 2012)
Values after ≈ are worked out from the molar mass of the structure shown.

Experiments:
[1] = system: Mycobacterium tuberculosis; experiment: Antitubercular activity against Mycobacterium tuberculosis H37Rv isolate SRI after 5 days by resazurin-based microplate assay; type: functional; settings: 120 h
[2] = system: Mycobacterium tuberculosis; experiment: Antitubercular activity against Mycobacterium tuberculosis H37Rv isolate ITR after 7 days by luminescence spectrometry; type: functional; settings: 168 h
[3] = system: Mycobacterium tuberculosis; experiment: Antitubercular activity against Mycobacterium tuberculosis H37Rv incubated for 10 days in anaerobic condition followed by 48 hrs incubation in aerobic condition by LORA assay; type: functional
Vero = experiment: (§1) Cytotoxicity against african green monkey Vero cells after 72 hrs by CellTiterGlo assay; settings: chlorocebus sabaeus, vero, 72 h
[4] = Selectivity index, ratio of CC50 for Vero cells to MIC90 for Mycobacterium tuberculosis H37Rv isolate SRI; type: functional
[5] = system: Mycobacterium tuberculosis; experiment: Antitubercular activity against p-amino-salicyclic acid-resistant Mycobacterium tuberculosis ATCC 35821 after 5 days by resazurin-based microplate assay; type: functional; settings: ATCC 35821, 120 h
Method in brief: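 Mid-log cultures grown in 7H9 with glycerol, Tween-80 and ADC. Compounds in DMSO were tested two-fold from […] against ~10^5 CFU/mL, 37°C for 5 d. Resazurin was then added for a further 2 d, and fluorescence read at ex 530/em 590 with visual confirmation. MIC was the lowest concentration inhibiting 90% of growth. Final DMSO 0.625%; two-fold variation taken as assay error.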

[6] = as §1; settings: chlorocebus sabaeus, Vero cells

Row | SMILES | MIC90 [1] | MIC90 [2] | MIC90 [3] | CC50 (Vero) | Selectivity Index [4] | MIC90 [5] | CC50 at 72 h [6]
1 | [O-][n+]1nc(N2CCCCC2)[n+]([O-])c2cc3c(cc21)CCC3 | 0.62 µg/mL (≈ 2.17 µM) | 0.4 µg/mL (≈ 1.4 µM) | 0.49 µg/mL (≈ 1.71 µM) | 21 µg/mL (≈ 73.3 µM) | 13 | 0.31 µg/mL (≈ 1.08 µM) | 
2 | CN(CCc1ccccc1)c1n[n+]([O-])c2cc3c(cc2[n+]1[O-])CCC3 | 0.31 µg/mL (≈ 0.922 µM) | 0.24 µg/mL (≈ 0.713 µM) | 0.44 µg/mL (≈ 1.31 µM) | 40 µg/mL (≈ 119 µM) | 130 | 0.15 µg/mL (≈ 0.446 µM) | 
3 | CCNc1n[n+]([O-])c2cccc(C)c2[n+]1[O-] | 0.62 µg/mL (≈ 2.82 µM) | 0.51 µg/mL (≈ 2.32 µM) | 0.48 µg/mL (≈ 2.18 µM) | 22 µg/mL (≈ 99.9 µM) | 36 | 0.31 µg/mL (≈ 1.41 µM) | 
4 | CC(C)(C)Nc1n[n+]([O-])c2ccccc2[n+]1[O-] | 1.2 µg/mL (≈ 5.12 µM) | 1.9 µg/mL (≈ 8.11 µM) | 0.82 µg/mL (≈ 3.5 µM) | 8 µg/mL (≈ 34.2 µM) | 6.4 | 1.2 µg/mL (≈ 5.12 µM) | 
5 | CCNc1n[n+]([O-])c2cc(C)c(OC)cc2[n+]1[O-] |  | 3.5 µg/mL (≈ 14 µM) | 2.5 µg/mL (≈ 9.99 µM) | > 100 µg/mL | >40 | 1.2 µg/mL (≈ 4.8 µM) | 
6 | COCC(C)Nc1n[n+]([O-])c2cc(F)ccc2[n+]1[O-] (configuration not stated) | 5 µg/mL (≈ 18.6 µM) | 2 µg/mL (≈ 7.46 µM) | 1.9 µg/mL (≈ 7.08 µM) |  | 1.3 |  | 6.3 µg/mL (≈ 23.5 µM)
7 | COCC(C)Nc1n[n+]([O-])c2cc(Cl)ccc2[n+]1[O-] (configuration not stated) | 1.2 µg/mL (≈ 4.21 µM) | 1.4 µg/mL (≈ 4.92 µM) | 0.78 µg/mL (≈ 2.74 µM) |  | 2.1 |  | 2.6 µg/mL (≈ 9.13 µM)
8 | CC1CCCCN1c1n[n+]([O-])c2cc3c(cc2[n+]1[O-])CCC3 (configuration not stated) | 1.2 µg/mL (≈ 4 µM) | 0.66 µg/mL (≈ 2.2 µM) | 0.47 µg/mL (≈ 1.56 µM) | > 50 µg/mL | >40 | 0.62 µg/mL (≈ 2.06 µM) | 
9 | CN(Cc1ccccc1)c1n[n+]([O-])c2cc3c(cc2[n+]1[O-])CCC3 | 0.31 µg/mL (≈ 0.962 µM) | 0.15 µg/mL (≈ 0.465 µM) | 0.41 µg/mL (≈ 1.27 µM) | 17 µg/mL (≈ 52.7 µM) | 53 | 0.07 µg/mL (≈ 0.217 µM) | 
10 | [O-][n+]1nc(NC2CCC2)[n+]([O-])c2cc3c(cc21)CCC3 | 0.62 µg/mL (≈ 2.28 µM) | 0.96 µg/mL (≈ 3.53 µM) | 0.44 µg/mL (≈ 1.62 µM) | 34 µg/mL (≈ 125 µM) | 54 | 0.62 µg/mL (≈ 2.28 µM) | 
11 | CSc1c(C)[n+]([O-])c2ccccc2[n+]1[O-] | 10 µg/mL (≈ 45 µM) | 28 µg/mL (≈ 126 µM) | 9.4 µg/mL (≈ 42.3 µM) | > 16 µg/mL | >1.6 |  | 
12 | COc1ccc2c(c1)[n+]([O-])nc(NC1CCC1)[n+]2[O-] | 0.62 µg/mL (≈ 2.36 µM) | 0.96 µg/mL (≈ 3.66 µM) | 0.9 µg/mL (≈ 3.43 µM) | 9.8 µg/mL (≈ 37.4 µM) | 16 |  | 
13 | [O-][n+]1nc(N2CCCC2)[n+]([O-])c2ccccc21 | 0.31 µg/mL (≈ 1.33 µM) |  |  | 17 µg/mL (≈ 73.2 µM) | 56 | 0.62 µg/mL (≈ 2.67 µM) | 
14 | O=S1(=O)CCN(c2n[n+]([O-])c3cc4c(cc3[n+]2[O-])CCC4)CC1 | 5 µg/mL (≈ 14.9 µM) | 15 µg/mL (≈ 44.6 µM) | 30 µg/mL (≈ 89.2 µM) | 17 µg/mL (≈ 50.5 µM) | 3.4 |  | 
15 | [O-][n+]1nc(NC2CCCC2)[n+]([O-])c2ccc(F)cc21 | 0.31 µg/mL (≈ 1.17 µM) | 0.33 µg/mL (≈ 1.25 µM) | 0.34 µg/mL (≈ 1.29 µM) | 2.3 µg/mL (≈ 8.7 µM) | 7.3 |  | 
16 | CN(C)c1n[n+]([O-])c2cc3c(cc2[n+]1[O-])CCC3 | 0.62 µg/mL (≈ 2.52 µM) | 0.3 µg/mL (≈ 1.22 µM) | 1.5 µg/mL (≈ 6.09 µM) | 24 µg/mL (≈ 97.5 µM) | 13 | 0.15 µg/mL (≈ 0.609 µM) | 
